Experimental data taken from paper PMC9002156 (Journal of Biomedical Research, 2022).
Like-named read-outs stand apart in the source and are kept apart here.

Columns and labels:
[1] = type: in vitro ADME, human; conditions: mean±SD; for Found, after three-thaw cycles / Found, at –80 °C for 45 days / Found, plasma at room temperature for 8 hours: human plasma; for Found, extract at room temperature for 8 hours / Found, extract in the auto-sampler at 4 °C for 24 hours: plasma extract
[2] = Stability of stock solutions in acetonitrile; type: physicochemical; conditions: in acetonitrile at −20 °C
Outline: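 Separate acetonitrile stocks were made: 10 μg/mL for each analyte and 1 mg/mL for the internal standard. They were vortexed, briefly sonicated and stored at −20 °C. Analyte stability was examined after 2 months at −20 °C. Read-out was LC-MS/MS quantification.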

[3] = Plasma concentrations in CAD patients after oral Plavix 75 mg; type: in vivo; conditions: human
Outline: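 Venous blood (3 mL) from CAD patients was drawn into EDTA/DTT tubes before dosing and at 0.5, 1, 2, 2.5, 3, 3.5, 6, 8, 12 and 24 h after dosing. MPB (500 mmol/L stock) was added at once, then spun 16 000 g for 10 min and held at −80 °C. Read-out was LC-MS/MS on C18 at 40 °C, 0.1% formic acid:acetonitrile (1:19), 1 mL/min. Thiol metabolite was measured as derivative. Calibration used peak area with internal standard, weighted 1/x2. Mean±SD, n=3.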

[4] = test system: carboxylesterases; conditions: cited from earlier work
[5] = test system: CYP2C19; conditions: cited from earlier work

| Found, after three-thaw cycles ([1]; added 0.2 ng/mL) [ng/mL] | Found, at –80 °C for 45 days ([1]; added 0.2 ng/mL) [ng/mL] | Found, plasma at room temperature for 8 hours ([1]; added 0.2 ng/mL) [ng/mL] | Found, after three-thaw cycles ([1]; added 10 ng/mL) [ng/mL] | Found, at –80 °C for 45 days ([1]; added 10 ng/mL) [ng/mL] | Found, plasma at room temperature for 8 hours ([1]; added 10 ng/mL) [ng/mL] | Found, extract at room temperature for 8 hours ([1]; added 0.2 ng/mL) [ng/mL] | Found, extract in the auto-sampler at 4 °C for 24 hours ([1]; added 0.2 ng/mL) [ng/mL] | Found, extract at room temperature for 8 hours ([1]; added 10 ng/mL) [ng/mL] | Found, extract in the auto-sampler at 4 °C for 24 hours ([1]; added 10 ng/mL) [ng/mL] | Time stock solutions were stable [2] | Cmax [3] [ng/mL] | SMILES | Portion hydrolyzed into inactive metabolites by carboxylesterases [4] | Contribution of CYP2C19 to metabolism, second step ([5]; 2-Oxo-CLP to active metabolite) [%] | Contribution of CYP2C19 to metabolism, first step ([5]; clopidogrel metabolized to 2-Oxo-CLP) [%] |
| --- | --- | --- | --- | --- | --- | --- | --- | --- | --- | --- | --- | --- | --- | --- | --- |
| 0.2 ± 0.0 | 0.2 ± 0.0 | 0.2 ± 0.0 | 10.1 ± 0.8 | 10.1 ± 0.2 | 10.4 ± 0.8 | 0.2 ± 0.0 | 0.2 ± 0.0 | 10.0 ± 1.4 | 10.0 ± 0.8 | at least 2 months | 17 | COC(=O)[C@H](c1ccccc1Cl)N1CCc2sccc2C1 [Clopidogrel, (+)-(S)-methyl 2-(2-chlorophenyl)-2-(6,7-dihydrothieno[3,2-c]pyridine-5(4H)-yl)acetate] | approximately 85% | 20 | 45 |
| – | – | – | – | – | – | – | – | – | – | at least 2 months | – | CC#C[C@]1(O)CC[C@H]2[C@@H]3CCC4=CC(=O)CCC4=C3[C@@H](c3ccc(N(C)C)cc3)C[C@@]21C [IS, Mifepristone] | – | – | – |
